Data: ChEMBL document CHEMBL2086384, “Chiral cyclohexane 1,3-diones as inhibitors of mutant SOD1-dependent protein aggregation for the treatment of ALS” (ACS Med Chem Lett, 2012)
Values belong to the compound of their own block, whether it stands above or below them. Calls of active or inactive are those of the source. The rule behind the calls is not given here.

Tests used:
[1] = test system: Cerebral cortex neuron; assay: Inhibition of SOD1 G93A mutant-induced protein aggregation in MG132-treated rat primary cortical neurons assessed as decrease in cell death at 10 uM incubated for 24 hrs prior to MG132 treatment measured after 48 hrs by Calcein-AM staining method; type: cell-based
[2] = Inhibition of SOD1 G93A mutant-induced protein aggregation in MG132-treated rat PC12 cells assessed as decrease in cell death incubated for 24 hrs prior to MG132 treatment measured after 48 hrs by Calcein-AM staining method; type: cell-based; conditions: PC-12
[3] = test system: Cerebral cortex neuron; assay: Inhibition of SOD1 G93A mutant-induced protein aggregation in MG132-treated rat primary cortical neurons assessed as decrease in cell death up to 100 uM incubated for 24 hrs prior to MG132 treatment measured after 48 hrs by Calcein-AM staining method; type: cell-based
[4] = Aqueous solubility of the compound in DMSO after 1 hr by spectrophotometry; type: physicochemical
In short: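 Aqueous solubility: DMSO stock diluted into PBS to a final 1% DMSO. The limit was taken as the highest concentration showing no precipitation.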

[5] = Half life in plasma; type: ADME, cell-free
[6] = test system: Liver microsomes; assay: Half life in human liver microsomes at 1 uM after 1 hr in presence of NADPH; type: ADME, Microsome
In short: (§1)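 Human or mouse liver microsomes; test compound at 1 μM, incubated at 37 °C for 1 h with and without NADPH. Intrinsic clearance given in mL/min/kg and half-life in min.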

[7] = test system: Liver; assay: Half life in mouse liver microsomes at 1 uM after 1 hr in presence of NADPH; type: ADME, Microsome; in short: as §1
[8] = Intrinsic clearance in human liver microsomes at 1 uM after 1 hr in absence of NADPH; type: ADME, Microsome; conditions: read-out: CLH; in short: as §1
[9] = test system: Liver microsomes; assay: Half life in human liver microsomes at 1 uM after 1 hr in absence of NADPH; type: ADME, Microsome; in short: as §1
[10] = test system: Liver; assay: Half life in mouse liver microsomes at 1 uM after 1 hr in absence of NADPH; type: ADME, Microsome; in short: as §1
[11] = Apparent permeability of the compound from apical to basal side of human Caco2 cells at 50 uM after 2 hrs; type: ADME, cell-based; conditions: Caco-2
[12] = Apparent permeability of the compound from basal to apical side of human Caco2 cells at 50 uM after 2 hrs; type: ADME, cell-based; conditions: Caco-2
[13] = test system: Caco-2; assay: Efflux ratio of apparent permeability from basal to apical to apical to basal side of human Caco2 cells at 50 uM after 2 hrs; type: ADME, cell-based; conditions: caco-2, 2 h
[14] = test system: Cerebral cortex neuron; assay: Inhibition of SOD1 G93A mutant-induced protein aggregation in MG132-treated rat primary cortical neurons assessed as decrease in cell death at 3 uM incubated for 24 hrs prior to MG132 treatment measured after 48 hrs by Calcein-AM staining method; type: cell-based
[15] = test system: Liver microsomes; assay: Drug metabolism in rat liver microsomes at 10 uM after 1 hr by LC-PDA-MS/MS analysis; type: ADME, Microsome
[16] = Drug uptake in blood at 500 mg/kg, ip at 12 hrs; type: ADME, organism-based; parameters: dose 500 mg/kg, route intraperitoneal; conditions: read-out: Drug uptake
In short: (§2)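 Single i.p. dose of 500 mg/kg in mice. Blood and brain levels were sampled over time to find the maximum level and Tmax.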

[17] = Half life in blood at 500 mg/kg, ip; type: ADME, organism-based; parameters: dose 500 mg/kg, route intraperitoneal
In short: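 Compound given i.p. at 500 mg/kg. Concentrations were measured in blood, with brain levels sampled in the same study. The half-life was taken from the blood time course.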

[18] = Drug uptake in brain at 500 mg/kg, ip; type: ADME, organism-based; parameters: dose 500 mg/kg, route intraperitoneal; conditions: in vivo, read-out: Drug uptake; in short: as §2
[19] = Tmax in brain at 500 mg/kg, ip; type: ADME, organism-based; parameters: dose 500 mg/kg, route intraperitoneal
In short: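 Compound given as a single intraperitoneal dose of 500 mg/kg. Levels were followed over time in both blood and brain. Tmax is the time at which the brain concentration peaked.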

[20] = Toxicity in mouse administered BID; type: organism-based; conditions: in vivo
In short: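 Tolerable dose range found in wild-type mice by escalating the dose given b.i.d.; maximum tolerated dose taken as the read-out.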

[21] = test system: Mus musculus; assay: Increase in life span of transgenic mouse expressing human SOD1 G93A mutant at 20 mg/kg administered QD until death relative to untreated-control; type: functional
In short: (§3)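 Transgenic mice expressing human G93A mutant SOD1, cohorts matched for age (±3 days) and "f" generation, drawn from multiple litters. Dosed 10, 20 or 30 mg/kg once daily from 6 weeks of age until end of life; untreated G93A mice served as controls. Survival read out by Kaplan-Meier plot and reported as mean ± value in days, with p values.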

[22] = test system: Mus musculus; assay: Increase in life span of transgenic mouse expressing human SOD1 G93A mutant assessed as survival at 10 mg/kg administered QD until death (reference value: 125.7+/-4.3 days); type: functional; in short: as §3
[23] = test system: Mus musculus; assay: Increase in life span of transgenic mouse expressing human SOD1 G93A mutant assessed as survival at 30 mg/kg administered QD until death (reference value: 125.7+/-4.3 days); type: functional; in short: as §3
[24] = test system: Mus musculus; assay: Increase in life span of transgenic mouse expressing human SOD1 G93A mutant at 22 mg/kg; type: functional

SMILES: O=c1cc(COc2cc(Cl)cc(Cl)c2)[nH][nH]1
inhibition [1]: Active

SMILES: CC(Oc1cc(C(F)(F)F)cc(C(F)(F)F)c1)C1CC(=O)CC(=O)C1 (racemic)
EC50 [2]: 700 nM | inhibition [3]: Active

SMILES: O=C1CC(=O)CC(c2cc(C(F)(F)F)cc(C(F)(F)F)c2)C1
EC50 [2]: 700 nM | inhibition [3]: inactive

SMILES: C[C@@H](Oc1cc(C(F)(F)F)cc(C(F)(F)F)c1)C1CC(=O)CC(=O)C1
EC50 [2]: 1300 nM | inhibition [3]: Active

SMILES: O=C1CC(=O)CC([C@H]2C[C@@H]2c2cc(C(F)(F)F)cc(C(F)(F)F)c2)C1
EC50 [2]: 1390 nM | inhibition [3]: Active

SMILES: O=C1CC(=O)CC(C2CC2c2cc(C(F)(F)F)cc(C(F)(F)F)c2)C1 (racemic)
EC50 [2]: 1000 nM | inhibition [3]: Active

solubility [4]: >= 100 uM | t1/2 [5]: 1.18 h | t1/2 [6]: 0.817 h | t1/2 [7]: 0.467 h | CLint scaled at 1 µM [8]: 12 mL/min/kg | t1/2 [9]: > 3 h | t1/2 [10]: 0.617 h | Papp A→B at 2 h, 50 µM [11]: 21.7 ×10⁻⁶ cm/s | Papp B→A at 2 h, 50 µM [12]: 1.1 ×10⁻⁶ cm/s | Ratio [13]: 0.1
SMILES: O=C1CC(=O)CC([C@@H]2C[C@H]2c2cc(C(F)(F)F)cc(C(F)(F)F)c2)C1
EC50 [2]: 800 nM | inhibition [3]: Active

SMILES: C[C@H](Oc1cc(C(F)(F)F)cc(C(F)(F)F)c1)C1CC(=O)CC(=O)C1
EC50 [2]: 300 nM | inhibition [3]: Active | inhibition [14]: > 90% | solubility [4]: >= 100 uM | t1/2 [5]: > 1 h | t1/2 [7]: 0.867 h | CLint scaled at 1 µM [8]: 10 mL/min/kg | t1/2 [9]: > 3 h | t1/2 [10]: 0.867 h | Drug metabolism [15]: Active | Papp A→B at 2 h, 50 µM [11]: 24.1 ×10⁻⁶ cm/s | Papp B→A at 2 h, 50 µM [12]: 1.5 ×10⁻⁶ cm/s | Ratio [13]: 0.1 | concentration at 12 h [16]: 245 µM | half-life [17]: 12 h | concentration [18]: 8.3 µM | Tmax [19]: 12 h | MTD [20]: 1280 mg/kg | survival at 20 mg/kg [21]: 13% | Survival [22]: 139.2 days | Survival [23]: 127.9 days

SMILES: Nc1nc2ccc(OC(F)(F)F)cc2s1 [RILUZOLE]
survival at 22 mg/kg [24]: 10%
